# Screening results: PubChem BioAssay, several laboratories
# An excerpt weighted towards active compounds, which were near 2.2% of everything screened.
# Ba/F3 V617F tox: loss of viability in JAK2V617F-driven Ba/F3 cells; actives 1.1% (n = 220,000); inhibition, % at 5.6 µM; Ba/F3 EpoR-JAK2V617F viability, ATP luminescence;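 active means inhibition above the campaign mean plus 3 SD over all tested compounds, cut at about 24% in these data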;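 further: cytokine-independent growth of Ba/F3 cells driven by EpoR plus mutant JAK2; 0% = DMSO-treated cells and 100% = JAK inhibitor I control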
# bCat nuc transl: beta-catenin nuclear translocation modulation. nuclear translocation activity, % at 5 µM. HeLa beta-catenin nuclear translocation, immunofluorescence imaging. AID 1665. actives 0.3% (n = 190,000);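 active means nuclear translocation activity above 50% at 5 µM, with a well cell count of 50 or more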;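 further: per-cell ratio of nuclear to cytoplasmic median beta-catenin stain intensity; plate controls were DMSO negative control for no effect and GSK-3 inhibitor IX positive control for full effect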
#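 System: HeLa cells, endogenous beta-catenin; compound dosing: 5 µM primary single dose, 0.1% DMSO, 0.02–20 µM confirmation series; incubation: 24 h compound exposure at 37°C, 5% CO2; signal: beta-catenin immunofluorescence imaging with DAPI; evaluation: % activation, nuclear-to-cytoplasmic median beta-catenin signal ratio per cell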
# BaF3 tox: counter-screen for JAK2V617F inhibitors: parental Ba/F3 viability inhibitors. CellTiter-Glo ATP luminescence. inhibition, % at 5.6 µM. actives 1.1% (n = 220,000). AID 1486;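 active means inhibition above a per-campaign cutoff, the mean inhibition of all tested compounds plus 3 SD, cut at about 27% in these data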;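 further: 0% = DMSO wells and 100% = JAK Inhibitor I control wells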
# IEC-6 tox: IEC-6 cytotoxicity, counter-screen for KLF5 inhibitors; AID 1825; actives 0.78% (n = 290,000); luminescence viability; inhibition, % at 5 µM; in the data active means inhibition above about 22%;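 further: 0% = plate median of test compound wells and 100% = cytotoxic reference compound wells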
# APP 5UTR inh: APP translation inhibition; SH-SY5Y APP 5'UTR-luciferase reporter, luminescence; inhibition, % at 2 µM; actives 0.82% (n = 190,000);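 active means inhibition above a set limit, derived from the sample mean plus 3 SD, cut at about 45% in these data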
# MT stabilize HCS: microtubule stabilization, imaging screen | HeLa tubulin immunostaining HCS, 24 h; share of cells brighter than vehicle mean+2SD | % tubulin-high responders, % at 10 µM | actives 0.83% (n = 200,000) | AID 2205;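 active means plate Z-score above 3 for both tubulin-high and condensed-nucleus cell shares, with cell loss under 80%, at 10 µM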;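 further: anti alpha tubulin signal scored within the nucleus-defined area of each cell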
# An asterisk follows results filed as active; . = no result given.
SMILES,Ba/F3 V617F tox,bCat nuc transl,BaF3 tox,IEC-6 tox,APP 5UTR inh,MT stabilize HCS
O=C(CN(Cc1ccc(F)cc1)C(=O)CCC(=O)Nc1nccs1)NCc1ccccc1,.,.,.,-5,.,.
O=C(Nc1ccc(Br)cn1)c1ccc2nccnc2c1,-5,.,4,-3,-21,12*
Clc1cccc(Nc2ncnc3ccc(Br)cc23)c1,4,-2,6,30*,-8,2
COc1ccc(C(=O)COC(=O)c2ccc(N(C)C)cc2)cc1,-1,-5,0,0,-12,5
CCN1/C(=C/C(C)=C/c2sc3ccccc3[n+]2CC)Sc2ccccc21,100*,17,75*,18,67*,55
Cc1ccc(C(C)C)c(Oc2nnnn2-c2ccccc2)c1,8,2,5,4,18,32*
O=C(C/C=N/OCc1c(Cl)cccc1Cl)c1cnc(-c2ccccc2)s1,-6,-2,72*,-5,-13,1
COC(=O)C1(C)NC(c2ccc(O)cc2)C2C(=O)N(c3ccc(C)cc3)C(=O)C21 (stereo not given),.,.,.,-7,.,.
Cc1ccc(-c2c[n+]3c(n2-c2ccccc2)CCC3)cc1,82*,2,65*,22,.,.
CC(=O)NC(Cc1ccc(C)cc1)C(=O)NC1CCN(C(=O)NCc2ccccc2)CC1 (stereo not given),.,.,.,-1,.,.
CCc1ccc(-c2nc(CSCC(=O)NCc3ccco3)c(C)o2)cc1,2,-1,5,0,47*,3
Cc1ccc(S(=O)(=O)c2c[nH]c3cc4c(cc3c2=O)OCO4)cc1,0,1,-1,-6,.,.
CCCC(=O)Nc1c(-c2cccc(C)c2)c(=O)c2ccccc2n1C,.,.,.,1,.,.
COC(=O)N=Nc1c(O)[nH]c2ccc(Br)cc12,0,-2,-10,-4,.,.
C=CC[N+]1(CC#Cc2ccccc2)CCCC1,46*,0,56*,-5,-1,2
Cc1ccnc(NC(=O)c2ccccc2NC(=O)C(C)(C)C)c1,8,-1,10,8,2,44*
O=c1c2[nH]c3ccccc3c2ncn1CCC1=CCCCC1,-1,-6,1,-4,-35,5
COc1ccc(NC(=S)N2CCc3ccccc32)cc1OC,.,.,.,4,.,.
Cc1cc(N/C(=N\S(=O)(=O)c2ccc(F)cc2F)c2ccccc2)no1,0,-3,2,-6,68*,1
CCc1ccc(C(=O)Cn2ccsc2=N)cc1,.,.,.,6,.,.
O=C(NNC(=O)c1cc(C(F)(F)F)cc(C(F)(F)F)c1)c1ccc(Cl)cc1,-4,-6,62*,-1,.,.
COC(=O)c1cc(C(=O)N2CCN(c3ccccc3OC)CC2)cc([N+](=O)[O-])c1,67*,70*,71*,69*,92*,27*
CC(=O)Nc1ccc(S(=O)(=O)Oc2ccc3c(c2)C(C)=CC(C)(C)N3)cc1,80*,7,73*,33*,27,3
Cc1nn(CC(=O)N2c3ccccc3NC(=O)C2(C)C)c(C)c1[N+](=O)[O-],0,1,5,-2,16,3
O=S(=O)(c1ccc2c(c1)OCCO2)N1CCN(c2ncnc3sccc23)CC1,44*,-2,78*,9,-1,5
SMILES,Ba/F3 V617F tox,bCat nuc transl,BaF3 tox,IEC-6 tox,APP 5UTR inh,MT stabilize HCS
CCCCCn1c(=N)n(CC(O)COc2ccccc2OC)c2ccccc21 (stereo not given),18,-2,28*,8,-1,3
CC(C)(C)C1C/C(=C/c2ccccn2)C(=O)/C(=C/c2ccccn2)C1 (stereo not given),0,.,-5,4,95*,52
COc1ccccc1N1CCN(C(=O)C(=O)c2c(C)[nH]c3ccccc23)CC1,.,.,.,-3,.,.
O=C(CCCn1c(=S)[nH]c2ccsc2c1=O)Nc1ccc2c(c1)OCCO2,-2,-2,-1,8,-14,3
CCCOc1ccccc1C(=O)Nc1ccc(S(=O)(=O)N2CCN(C)CC2)cc1,.,.,.,3,.,.
COc1cc(NC(=S)NC(=O)c2c(OC)cccc2OC)ccc1NC(=O)c1cccs1,0,1,4,1,-10,21*
Cc1noc(-c2ccc(C(F)(F)F)cc2)c1NC(=O)Nc1ccc(Cl)cc1,-6,-1,-3,-8,.,.
C/C(=N\NC(=O)CC1N=C(Cc2ccccc2)NNC1=O)c1ccc(Cl)cc1Cl (stereo not given),3,1,3,0,16,22*
CC1C/C(=C/c2ccccn2)C(=O)/C(=C/c2ccccn2)C1 (stereo not given),52*,23,73*,3,98*,39*
COc1ccc(N2CCN(c3oc(Cc4ccccc4)nc3C#N)CC2)cc1,-2,2,2,-2,0,29*
O=C(c1ccccc1)c1cc([N+](=O)[O-])ccc1N1CCOCC1,71*,178*,74*,80*,92*,10
COc1cc(NS(=O)(=O)c2cc3[nH]c(=O)c(=O)[nH]c3cc2C)cc(OC)c1OC,.,.,.,-4,.,.
Cc1cc(C)c2nc(C)cc(Nc3ccc(C(=O)N(C)C)cc3)c2c1,-1,-2,-2,-2,.,.
Cc1cc(NC(=O)CCS(=O)(=O)c2nc(-c3ccccc3)cc(C(F)(F)F)n2)no1,.,-4,.,.,.,.
Cc1cccc(Nc2c3c(nc4ccccc24)CCC3)c1,4,12,1,7,.,.
COc1ccc(/C=N/n2c(SC)nnc2-c2ccccc2)c(OC)c1OC,86*,92*,79*,68*,44,11
Cc1nn(C)c(C)c1CN(Cc1nc(CCC(C)C)no1)C(C)C,53*,1,81*,9,16,.
C/C(=N/NC(=O)C1CCCN1C(=O)c1ccc([N+](=O)[O-])cc1)c1ccc(Br)cc1 (stereo not given),.,.,.,-5,.,.
CC(=O)N1c2ccc(Cl)cc2C2C=CCC2C1c1cccc2ccccc12 (stereo not given),-3,82*,3,1,10,12*
CC(=O)Nc1ccc(S(=O)(=O)N2CCN(c3cccc(C)c3C)CC2)cc1,2,5,8,5,-6,14*
COc1ccccc1C(C)NC(=O)c1ccc(C)o1 (stereo not given),-1,.,3,6,-1,44*
Cc1ccc(CNC(=O)C(CC(C)C)OC(=O)c2ccco2)cc1 (stereo not given),.,.,.,3,.,.
COc1cc(Br)cc2cc(C(=O)N3CCOCC3)c(=O)oc12,.,.,.,-6,.,.
O=C(N/N=C/c1ccc2c(c1)OCO2)c1ccc2c(c1)OCCO2,5,.,1,-3,-70,12*
CCC(CC)C1C(C#N)=C(N)Oc2n[nH]c(C)c21 (stereo not given),-1,-3,92*,-2,19,10
CCc1nccn1S(=O)(=O)c1ccccc1[N+](=O)[O-],.,.,.,1,.,.
CCOC(=O)c1c(-c2ccccc2)oc2ccc(OCC(O)CNCCN(C)C)cc12 (stereo not given),.,.,.,11,.,.
